Laboratory results as given in ChEMBL document CHEMBL2417469, “Synthesis of novel analogs of 2-pyrazoline obtained from [(7-chloroquinolin-4-yl)amino]chalcones and hydrazine as potential antitumor and antimalarial agents” (Eur J Med Chem, 2013).
≈ marks a conversion by molar mass, not a printed value.

Key:
Plasmodium falciparum [1] = experiment: Antimalarial activity against Plasmodium falciparum NF54 infected in human serum at 20 ug/ml after 48 hrs by fluorometric method; format: functional
How it was run: (§1)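 Asynchronous P. falciparum NF54 at 1.5–2% parasitemia, 5% hematocrit in RPMI with 10% human serum, exposed 48 h at 37 °C under 90% N2/5% CO2/5% O2 at the stated concentration; parasite DNA stained with ethidium bromide after proteinase K lysis; viability % = (Flu treated − medium)/(Flu untreated − medium) ×100; triplicate.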

[2] = Toxicity in RBC (unknown origin) assessed as hemolysis after 48 hrs at 20 to 80 ug/ml by spectrophotometry; format: cell-based, Erythrocyte; details: red blood cells (RBC); read-out: Activity
How it was run: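 Red blood cells at 5% hematocrit in RPMI 1640 exposed to 20, 40 and 80 µg/mL for 48 h at 37 °C; free hemoglobin read spectrophotometrically at 542 nm.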

Plasmodium falciparum [3] = experiment: Antimalarial activity against Plasmodium falciparum NF54 infected in human serum after 48 hrs by fluorometric method; format: functional, organism-based
How it was run: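 Asynchronous P. falciparum NF54 cultures at 1.5–2% parasitemia, 5% hematocrit in RPMI with 10% human serum; equal volumes of parasite suspension and compound dilutions (from 100 µg/mL stock) incubated 48 h, 37 °C, 90% N2/5% CO2/5% O2. DNA extracted with proteinase K lysis, stained with ethidium bromide; fluorescence-based viability vs compound-free control. IC50 by Probit; triplicate.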

Plasmodium falciparum [4] = experiment: Antimalarial activity against Plasmodium falciparum NF54 infected in human serum at 22.2 ug/ml after 48 hrs by fluorometric method; format: functional; how it was run: as §1

| IC50 (Plasmodium falciparum [3]) [µg/mL] | SMILES | inhibition at 20 µg/mL (Plasmodium falciparum [1]) [%] | hemolysis at 48 h [2] [%] | inhibition at 22.2 µg/mL (Plasmodium falciparum [4]) [%] |
| --- | --- | --- | --- | --- |
| – | Cc1ccc(C2CC(c3cccc(Nc4ccnc5cc(Cl)ccc45)c3)=NN2C=O)cc1 (stereo unspecified) | 0 | – | – |
| 38 (≈ 86.2 µM) | CC(=O)N1N=C(c2ccc(Nc3ccnc4cc(Cl)ccc34)cc2)CC1c1ccccc1 (stereo unspecified) | 33 | 2.8 | – |
| > 100 | COc1ccc(C2CC(c3ccc(Nc4ccnc5cc(Cl)ccc45)cc3)=NN2C(C)=O)cc1 (stereo unspecified) | 38.3 | 3.1 | – |
| – | COc1cc(C2CC(c3ccc(Nc4ccnc5cc(Cl)ccc45)cc3)=NN2C(C)=O)cc(OC)c1OC (stereo unspecified) | 0 | – | – |
| – | CC(=O)N1N=C(c2ccc(Nc3ccnc4cc(Cl)ccc34)cc2)CC1c1ccc(C)cc1 (stereo unspecified) | 10.6 | – | – |
| 14.1 (≈ 27.9 µM) | O=CN1N=C(c2ccc(Nc3ccnc4cc(Cl)ccc34)cc2)CC1c1ccc(Br)cc1 (stereo unspecified) | 50.8 | 3.2 | – |
| – | O=CN1N=C(c2cccc(Nc3ccnc4cc(Cl)ccc34)c2)CC1c1ccc(Br)cc1 (stereo unspecified) | 12.5 | – | – |
| – | CC(=O)N1N=C(c2ccc(Nc3ccnc4cc(Cl)ccc34)cc2)CC1c1ccc(Br)cc1 (stereo unspecified) | 6.8 | – | – |
| – | CCN(CC)CCCC(C)Nc1ccnc2cc(Cl)ccc12 (stereo unspecified) [CHLOROQUINE PHOSPHATE] | – | 17.2 | 68.4 |
